Bioassay records as filed in PubChem BioAssay.
Pf Dd2 inh – P. falciparum Dd2 growth inhibitors, primary screen, SYBR Green fluorescence, single dose replicates. 94,000 tested, 2.3% active. AID 1159554, 2015. 72 h; active compounds read low. activity change, % at 10 µM; in the data active = activity change below about -80%; inconclusive = no clear call, values can overlap the other calls
T cruzi growth-1 – T. cruzi intracellular proliferation inhibitors, primary screen, cell-based, beta-gal Tulahuen parasites, NIH3T3 host, luminescence; T. cruzi beta-gal in NIH3T3, GalScreen luminescence, 90 h; inhibition, % at 8.34 µM; 77,000 tested, 5.9% active; AID 624255, 2012;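 active = mean inhibition above about 93%, with at least 55% of replicates each passing it, limit read from the data, passing the limit was not always enough; inconclusive = only one of those two conditions holds; inactive = neither condition holds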
IDH1 R132H inh – inhibitors of IDH1 R132H reductase, primary screen, biochemical, plate reader, single point | Isocitrate dehydrogenase [NADP] cytoplasmic (Homo sapiens), O75874 | diaphorase/resazurin fluorescence, 60 min | inhibition, % at 10 µM | 70,000 tested, 0.18% active; in the data active = inhibition above about 34%; inconclusive = no clear call, values can overlap the other calls; inactive = below about 11%;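 also: 0% = DMSO and 100% = no enzyme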
KDM4C inh – inhibitors of GASC-1 (KDM4C) histone demethylase, primary screen, biochemical, single concentration HTS; GST-KDM4C 2-372, H3K9me3 peptide, LANCE TR-FRET; AID 720574, 2013; inhibition, % at 12.5 µM; Lysine-specific demethylase 4C (Homo sapiens), Q9H3R0; 96,000 tested, 0.15% active;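 active = mean replicate inhibition above about 25%, with at least 55% of replicates also reaching it, limit read from the data, passing the limit was not always enough; inconclusive = only one of those two conditions met; inactive = neither condition met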
Target sequence (Q9H3R0 2-372 limits assumed): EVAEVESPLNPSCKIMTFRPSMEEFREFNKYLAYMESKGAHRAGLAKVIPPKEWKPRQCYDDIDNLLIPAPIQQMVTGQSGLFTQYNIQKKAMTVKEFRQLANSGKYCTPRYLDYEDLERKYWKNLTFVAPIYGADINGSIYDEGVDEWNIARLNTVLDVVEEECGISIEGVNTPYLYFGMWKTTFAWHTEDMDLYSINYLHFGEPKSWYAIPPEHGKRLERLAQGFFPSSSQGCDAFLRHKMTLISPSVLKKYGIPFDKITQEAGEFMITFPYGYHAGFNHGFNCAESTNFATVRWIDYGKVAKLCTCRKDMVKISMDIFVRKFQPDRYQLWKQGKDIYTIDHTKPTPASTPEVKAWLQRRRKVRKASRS
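Material: GST-tagged GASC-1 (JMJD2C) catalytic fragment, aa 2-372 / Quantity: enzyme final amount 10 nM / Medium: HEPES buffer, pH 7.5, plus ascorbate / Doses: one test concentration per compound / Incubation: 30 min reaction, 60 min detection, RT / Measured by: LANCE TR-FRET / Read-out: inhibition from TR-FRET ratio decrease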
T cruzi growth-2 – T. cruzi intracellular proliferation inhibitors, confirmation, cell-based, NIH3T3 host, beta-gal parasite, luminescence, cherry-pick | shares compounds with T cruzi growth-1 | T. cruzi beta-gal in NIH3T3, GalScreen luminescence, 90 h | inhibition, % at 8.35 µM | 5,600 tested, 72% active;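 active = mean replicate inhibition above about 95% and at least 55% of replicates individually reaching it, limit read from the data; inconclusive = only one of the two criteria is met; inactive = neither criterion is met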
T cruzi growth-3 – inhibitors of intracellular T. cruzi replication, confirmation, NIH3T3 host cells, beta-gal parasites, cherry-pick, set 2 | inhibition, % at 2.09 µM | T. cruzi beta-gal in NIH3T3, GalScreen luminescence, 90 h | 5,600 tested, 21% active | shares compounds with T cruzi growth-1;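 active = mean inhibition above about 95%, with at least 55% of replicates also reaching it, limit read from the data; inconclusive = meets just one of the two conditions; inactive = meets neither condition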;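 also: plate controls were neutral control median for no effect and positive control median for full effect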
3T3 cytotox – cytotoxicity in mouse NIH/3T3 fibroblasts, confirmation, cytotoxicity control for T. cruzi proliferation inhibitor project, cell-based, cherry-pick, single point; shares compounds with T cruzi growth-1; AID 651742, 2012; NIH/3T3 viability, CellTiter-Glo ATP luminescence, 90 h; cytotoxicity (signal decrease), % at 8.35 µM; 5,600 tested, 14% active;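 active = mean signal decrease across replicates above about 35% based on untreated-well scatter, with enough replicates individually passing, limit read from the data; inconclusive = no rule stated though some were filed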;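 also: 0% = median of neutral control wells and 100% = median of positive control wells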
NIH3T3 tox 2 – NIH/3T3 fibroblast cytotoxicity, confirmation, cytotoxicity control, cell-based, cherry-pick, single point, set 2; shares compounds with T cruzi growth-1; AID 651744, 2012; inhibition, % at 24.9 µM; NIH/3T3 viability, CellTiter-Glo ATP luminescence, 90 h; 5,600 tested, 56% active;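 active = mean loss of cell viability signal at or above a set limit, and enough replicates individually reaching it; inconclusive = meets only the mean limit or only the replicate share; inactive = meets neither condition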;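 also: 0% = median of neutral control wells and 100% = median of positive control wells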
An asterisk follows results filed as active; ? = inconclusive; nt = no result given. Rows were chosen to be rich in hits. Some 5.8% of all compounds tested hit in one or more screens of this group.

SMILES	Pf Dd2 inh	T cruzi growth-1	IDH1 R132H inh	KDM4C inh	T cruzi growth-2	T cruzi growth-3	3T3 cytotox	NIH3T3 tox 2
O=C(c1ccc(F)cc1)N1CC[C@H]2[C@H](CO)Nc3ccc(-c4ccccc4F)cc3[C@H]21	-29.7	54.7	nt	-0.1	nt	nt	nt	nt
C[C@H](CO)N1C[C@H](C)[C@H](CN(C)S(=O)(=O)c2ccc(F)cc2)OCCCC[C@H](C)Oc2ccc(NC(=O)Nc3ccc4c(c3)OCO4)cc2C1=O	-39.1	105.6*	-0.4	12.6	109.4*	73.1	-2.8	19.0
COc1ccc(S(=O)(=O)N(C)C[C@H]2OCc3ccccc3-c3c(n(C)c4ccccc34)C(=O)N([C@H](C)CO)C[C@@H]2C)cc1	22.3	-13.0	nt	-0.1	nt	nt	nt	nt
C[C@H](CO)N1C[C@H](C)[C@H](CN(C)Cc2ccc(Oc3ccccc3)cc2)Oc2c(NC(=O)Nc3ccc(F)cc3)cccc2C1=O	10.1	58.8	-3.0	-1.2	nt	nt	nt	nt
COc1ccc(S(=O)(=O)N(C)C[C@H]2Oc3cc(-c4cccc(F)c4)ccc3S(=O)(=O)N([C@H](C)CO)C[C@H]2C)cc1	-13.8	nt	0.8	-1.5	nt	nt	nt	nt
O=C(CC(C(=O)O)N1CCCCC1)Nc1cccc2ccccc12 (stereo unspecified)	nt	nt	0.4	nt	nt	nt	nt	nt
CCOC(=O)CCCSc1nc2c(c(C(F)(F)F)c1C#N)CC(C)CC2 (stereo unspecified)	nt	nt	-0.3	nt	nt	nt	nt	nt
O=C(Nc1ccc(Cl)cc1)N[C@@H]1CC[C@@H](CCn2cc(-c3ccccc3F)nn2)O[C@H]1CO	-18.7	105.4*	0.2	0.2	104.2*	35.5	26.2	8.9
C[C@@H]1CCCCO[C@@H](CN(C)Cc2ccc(Cl)c(Cl)c2)[C@@H](C)CN([C@H](C)CO)C(=O)c2cc(NC(=O)C3CCCCC3)ccc2O1	-38.0	106.6*	nt	0.1	106.9*	?	-15.5	0.3
C[C@@H]1CCCCO[C@@H](CN(C)Cc2ccc(C(F)(F)F)cc2)[C@H](C)CN([C@@H](C)CO)C(=O)c2cc(N(C)C)ccc2O1	-2.4	93.1	-3.9	9.4	nt	nt	nt	nt
COc1ccccc1NC(=O)Cc1c(OC)ccc2cc(Br)ccc12	nt	nt	-0.2	nt	nt	nt	nt	nt
C[C@@H]1CCCCO[C@@H](CN(C)Cc2ccc(C(F)(F)F)cc2)[C@@H](C)CN([C@H](C)CO)C(=O)c2cc(NC(=O)Nc3ccc(C(F)(F)F)cc3)ccc2O1	62.2	98.5*	nt	0.1	111.6*	104.7*	18.0	6.4
COc1ccc(C#Cc2ccc([C@@H]3[C@H](CO)N4CCCCN(S(=O)(=O)c5ccccc5)C[C@@H]34)cc2)cc1	-67.5	102.2	nt	-1.4	nt	nt	nt	nt
C[C@H]1CN([C@@H](C)CO)S(=O)(=O)c2ccc(C#CCN(C)C)cc2O[C@@H]1CN(C)C(=O)C1CC1	-8.0	110.5*	3.5	-0.6	108.7*	99.1*	5.2	5.1
O=C(C1CCC1)N1CCCCN2[C@H](CO)[C@H](c3ccc(-c4ccncc4)cc3)[C@H]2C1	3.5	101.0*	nt	-1.4	92.3	82.0	-13.5	-13.4
COc1ccc(S(=O)(=O)N2CCCCN3[C@H](C2)[C@H](c2ccc(C4=CCCCC4)cc2)[C@@H]3CO)cc1	-9.6	116.9*	nt	nt	?	43.0	19.9	26.8*
COCC#Cc1ccc2c(c1)O[C@@H](CN(C)Cc1ccncc1)[C@H](C)CN([C@H](C)CO)S2(=O)=O	-4.1	109.2*	-2.6	5.6	99.9*	91.4	11.5	63.0*
OC[C@@H]1[C@H](c2ccc(C#CC3(O)CCCC3)cc2)[C@@H]2CN(Cc3cncnc3)CCCCN12	-14.2	?	nt	-1.7	97.8*	46.2	1.4	-2.4
